Laboratory results reported in ChEMBL document CHEMBL1944507, “Structure-activity relationships for amide-, carbamate-, and urea-linked analogues of the tuberculosis drug (6S)-2-nitro-6-{[4-(trifluoromethoxy)benzyl]oxy}-6,7-dihydro-5H-imidazo[2,1-b][1,3]oxazine (PA-824)” (J Med Chem, 2012).
Converted amounts (≈) assume the structure as drawn.

Experiments:
[1] = Chemical stability of the compound; format: physicochemical
[2] = Metabolic stability of the compound in CD-1 mouse liver microsomes assessed as compound remaining after 1 hr; format: ADME, Microsome; conditions: read-out: Stability
Method in brief: (§1)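 Pooled human or CD-1 mouse liver microsomes incubated with compound for 1 h. Percentage of compound remaining calculated from analyte/internal standard peak area ratios.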

[3] = Thermodynamic solubility of the compound at pH 1; format: physicochemical; conditions: buffer, read-out: Therm_solubility
[4] = Octanol-water partition coefficient, log P of the compound by shake-flask method; format: physicochemical
Method in brief: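 Octanol-water partition coefficient measured by the shake-flask method.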

[5] = Tmax in high fat diet fed Beagle dog at 20 mg/kg, po; format: ADME, organism-based, Canis lupus familiaris; design: dose 20 mg/kg, route oral; conditions: in vivo
[6] = Cmax in Sprague-Dawley rat at 1 mg/kg, iv; format: ADME, organism-based; design: dose 1 mg/kg, route intravenous; conditions: in vivo
[7] = Plasma protein binding in human at 10 uM; format: ADME, cell-free; conditions: read-out: PPB (converted)
Method in brief: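 Human plasma protein binding measured by equilibrium dialysis, with overnight incubation of compound at 10 μM containing 1% DMSO.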

[8] = system: Mycobacterium tuberculosis; experiment: Antimicrobial activity against Mycobacterium tuberculosis infected in chronic BALB/c mouse infection model assessed as fold reduction in lung CFU at 30 mg/kg, po administered daily 5 days a week for 8 weeks starting 50 days post-infection; format: functional
Method in brief: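 Chronic infection model: groups of 7 M. tb-infected BALB/c mice given 30 mg/kg orally, daily 5 days/week for 8 weeks, starting about 50 days postinfection. Lung CFU reduction expressed relative to the reference drug.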

[9] = AUC (0 to infinity) in CD-1 mouse plasma at 40 mg/kg, po; format: ADME, organism-based; design: dose 40 mg/kg, route oral, time infinity
Method in brief: (§2)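 CD-1 mice given a single oral dose of 40 mg/kg, suspended in 0.5% carboxymethylcellulose/0.08% Tween 80 in water. Plasma and lung samples quantified by LC-MS/MS. AUC extrapolated to infinity. Lung/plasma ratio is lung AUC divided by plasma AUC.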

[10] = Tmax in Sprague-Dawley rat at 20 mg/kg, po; format: ADME, organism-based; design: dose 20 mg/kg, route oral; conditions: in vivo
[11] = Oral bioavailability in Sprague-Dawley rat at 20 mg/kg; format: ADME, organism-based; conditions: in vivo
[12] = Cmax in Sprague-Dawley rat at 20 mg/kg, po; format: ADME, organism-based; design: dose 20 mg/kg, route oral; conditions: in vivo
Salmonella typhimurium [13] = experiment: Induction of mutagenesis in Salmonella Typhimurium TA98 in presence of rat liver S9 fraction by Ames test; format: toxicity, organism-based; conditions: salmonella enterica subsp. enterica serovar typhimurium
Method in brief: (§3)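 MicroAmes reverse mutation screen in Salmonella TA98 and TA100, preincubated with and without rat liver S9, at 0.25-250 μg/well.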

[14] = Tmax in Beagle dog at 2 mg/kg, iv; format: ADME, organism-based, Canis lupus familiaris; design: dose 2 mg/kg, route intravenous; conditions: in vivo
[15] = Cmax in Beagle dog at 2 mg/kg, iv; format: ADME, organism-based, Canis lupus familiaris; design: dose 2 mg/kg, route intravenous; conditions: in vivo
[16] = AUC (0 to infinity) in CD-1 mouse lung at 40 mg/kg, po; format: ADME, organism-based; design: dose 40 mg/kg, route oral, time infinity; method in brief: as §2
[17] = Cmax in Beagle dog at 20 mg/kg, po; format: ADME, organism-based, Canis lupus familiaris; design: dose 20 mg/kg, route oral; conditions: in vivo
[18] = system: Mycobacterium tuberculosis; experiment: Antimicrobial activity against Mycobacterium tuberculosis infected in BALB/c mouse assessed as fold reduction in lung CFU at 100 mg/kg, po administered 11 days after post infection qd for 5 days per week for 3 weeks relative to PA-824; format: functional
Method in brief: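 Groups of 7 M. tb-infected BALB/c mice dosed orally at 100 mg/kg daily, 5 days/week for 3 weeks, starting on day 11 postinfection. Readout is the average lung CFU reduction in treated mice divided by the average CFU reduction in mice given the reference nitroimidazooxazine.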

[19] = target: Voltage-gated inwardly rectifying potassium channel KCNH2 (Homo sapiens, UniProt Q12809); experiment: Inhibition of human Erg expressed in HEK293 cells by FAST patch clamp analysis; format: cell-based
Sequence of Voltage-gated inwardly rectifying potassium channel KCNH2 (Q12809 whole entry): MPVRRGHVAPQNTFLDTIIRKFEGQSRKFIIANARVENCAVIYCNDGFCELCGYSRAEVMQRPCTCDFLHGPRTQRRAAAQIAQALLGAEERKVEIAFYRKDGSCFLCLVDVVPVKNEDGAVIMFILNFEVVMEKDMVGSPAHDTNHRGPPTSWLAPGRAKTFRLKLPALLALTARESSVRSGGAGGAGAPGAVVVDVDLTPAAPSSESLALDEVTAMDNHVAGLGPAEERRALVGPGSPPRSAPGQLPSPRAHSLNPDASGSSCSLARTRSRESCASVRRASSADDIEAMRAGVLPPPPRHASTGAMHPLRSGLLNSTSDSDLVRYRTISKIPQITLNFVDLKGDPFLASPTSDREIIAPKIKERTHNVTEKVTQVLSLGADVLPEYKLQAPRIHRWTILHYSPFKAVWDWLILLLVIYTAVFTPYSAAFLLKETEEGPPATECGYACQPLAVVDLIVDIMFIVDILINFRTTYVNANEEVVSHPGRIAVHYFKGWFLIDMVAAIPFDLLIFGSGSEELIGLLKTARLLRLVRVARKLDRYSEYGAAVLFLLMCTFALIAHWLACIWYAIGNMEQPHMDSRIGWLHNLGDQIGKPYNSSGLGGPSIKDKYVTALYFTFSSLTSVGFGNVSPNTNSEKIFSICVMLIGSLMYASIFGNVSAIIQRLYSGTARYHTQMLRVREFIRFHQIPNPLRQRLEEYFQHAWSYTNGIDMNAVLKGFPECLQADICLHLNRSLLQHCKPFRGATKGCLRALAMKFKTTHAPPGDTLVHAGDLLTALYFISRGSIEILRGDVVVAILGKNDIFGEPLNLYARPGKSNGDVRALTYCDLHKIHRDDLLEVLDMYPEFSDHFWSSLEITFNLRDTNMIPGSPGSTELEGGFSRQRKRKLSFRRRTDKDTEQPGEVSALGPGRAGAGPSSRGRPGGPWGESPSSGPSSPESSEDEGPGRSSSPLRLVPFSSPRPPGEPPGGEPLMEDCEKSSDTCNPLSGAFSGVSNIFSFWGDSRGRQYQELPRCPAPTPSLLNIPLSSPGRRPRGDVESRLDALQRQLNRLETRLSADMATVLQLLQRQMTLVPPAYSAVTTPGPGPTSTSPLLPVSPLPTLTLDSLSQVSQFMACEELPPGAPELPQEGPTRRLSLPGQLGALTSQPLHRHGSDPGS

[20] = AUC (0 to 24 hrs) in Sprague-Dawley rat at 1 mg/kg, iv; format: ADME, organism-based; design: time < 24 hr, dose 1 mg/kg, route intravenous; conditions: plasma
[21] = Thermodynamic solubility of the compound at pH 7.4; format: physicochemical; conditions: buffer, read-out: Therm_solubility
[22] = Half life in CD-1 mouse plasma at 40 mg/kg, po; format: ADME, organism-based; design: dose 40 mg/kg, route oral; method in brief: as §2
[23] = Half life in high fat diet fed Beagle dog at 20 mg/kg, po; format: ADME, organism-based, Canis lupus familiaris; design: dose 20 mg/kg, route oral; conditions: in vivo
[24] = AUC (0 to 72 hrs) in Beagle dog at 20 mg/kg, po; format: ADME, organism-based, Canis lupus familiaris; design: time < 72 hr, dose 20 mg/kg, route oral; conditions: plasma
[25] = Half life in Beagle dog at 2 mg/kg, iv; format: ADME, organism-based, Canis lupus familiaris; design: dose 2 mg/kg, route intravenous; conditions: in vivo
[26] = Cmax in CD-1 mouse plasma at 40 mg/kg, po; format: ADME, organism-based; design: dose 40 mg/kg, route oral; method in brief: as §2
[27] = Cmax in high fat diet fed Beagle dog at 20 mg/kg, po; format: ADME, organism-based, Canis lupus familiaris; design: dose 20 mg/kg, route oral; conditions: in vivo
[28] = Half life in CD-1 mouse lung at 40 mg/kg, po; format: ADME, organism-based; design: dose 40 mg/kg, route oral; method in brief: as §2
[29] = Oral bioavailability in Beagle dog at 20 mg/kg; format: ADME, organism-based, Canis lupus familiaris; conditions: in vivo
[30] = Tmax in Sprague-Dawley rat at 1 mg/kg, iv; format: ADME, organism-based; design: dose 1 mg/kg, route intravenous; conditions: in vivo
[31] = Metabolic stability of the compound in human liver microsomes assessed as compound remaining after 1 hr; format: ADME, Microsome; conditions: read-out: Stability; method in brief: as §1
[32] = Tmax in Beagle dog at 20 mg/kg, po; format: ADME, organism-based, Canis lupus familiaris; design: dose 20 mg/kg, route oral; conditions: in vivo
Salmonella typhimurium [33] = experiment: Induction of mutagenesis in Salmonella Typhimurium TA100 in presence of rat liver S9 fraction by Ames test; format: toxicity, organism-based; conditions: salmonella enterica subsp. enterica serovar typhimurium; method in brief: as §3
[34] = AUC (0 to 72 hrs) in high fat diet fed Beagle dog at 20 mg/kg, po; format: ADME, organism-based, Canis lupus familiaris; design: time < 72 hr, dose 20 mg/kg, route oral; conditions: plasma
[35] = Half life in Beagle dog at 20 mg/kg, po; format: ADME, organism-based, Canis lupus familiaris; design: dose 20 mg/kg, route oral; conditions: in vivo
[36] = Half life in Sprague-Dawley rat at 1 mg/kg, iv; format: ADME, organism-based; design: dose 1 mg/kg, route intravenous; conditions: in vivo
[37] = AUC (0 to 24 hrs) in Sprague-Dawley rat at 20 mg/kg, po; format: ADME, organism-based; design: time < 24 hr, dose 20 mg/kg, route oral; conditions: plasma
[38] = AUC (0 to 72 hrs) in Beagle dog at 2 mg/kg, iv; format: ADME, organism-based, Canis lupus familiaris; design: time < 72 hr, dose 2 mg/kg, route intravenous; conditions: plasma
Salmonella typhimurium [39] = experiment: Induction of mutagenesis in Salmonella Typhimurium TA98 in absence of rat liver S9 fraction by Ames test; format: toxicity, organism-based; conditions: salmonella enterica subsp. enterica serovar typhimurium; method in brief: as §3
Salmonella typhimurium [40] = experiment: Induction of mutagenesis in Salmonella Typhimurium TA100 in absence of rat liver S9 fraction by Ames test; format: toxicity, organism-based; conditions: salmonella enterica subsp. enterica serovar typhimurium; method in brief: as §3
[41] = Cmax in CD-1 mouse lung at 40 mg/kg, po; format: ADME, organism-based; design: dose 40 mg/kg, route oral; method in brief: as §2
[42] = Kinetic solubility of the compound in water at pH 7 by HPLC analysis; format: physicochemical; conditions: read-out: Kinetic_solubility

## O=C(N[C@@H]1COc2nc([N+](=O)[O-])cn2C1)Oc1ccc(OC(F)(F)F)cc1
[1]
  Stability: Unstable

## O=C(O[C@@H]1COc2nc([N+](=O)[O-])cn2C1)N1CCN(c2ccc(OC(F)(F)F)cc2)CC1
[2]
  remaining at 1 h: 85%
[3]
  solubility thermodynamic: 169 µM (≈ 77.3 µg/mL)
[4]
  logP: 2.82
[5]
  Tmax: 12 h
[6]
  Cmax: 700 ng/mL
[7]
  fraction unbound at 10 µM: 0.09
[8]
  fold change (FC): 0.92
[9]
  AUC(0-inf): 53400 ng·h/mL
[10]
  Tmax: 5 h
[11]
  bioavailability: 57%
[12]
  Cmax: 4400 ng/mL
Salmonella typhimurium [13]
  Activity: Non-toxic
[14]
  Tmax: 30 min
[15]
  Cmax: 1700 ng/mL
[16]
  AUC(0-inf): 169 µg·h/mL
[17]
  Cmax: 5800 ng/mL
[18]
  fold change (FC): 5.2
[19]
  IC50: > 30 µM
[20]
  AUC(0-t) at 24 h: 5930 ng·h/mL
[21]
  solubility thermodynamic: 33 µM (≈ 15.1 µg/mL)
[22]
  half-life: 630 min
[23]
  half-life: 1800 min
[24]
  AUC(0-t) at 72 h: 232 µg·h/mL
[25]
  half-life: 1680 min
[26]
  Cmax: 2500 ng/mL
[27]
  Cmax: 5200 ng/mL
[28]
  half-life: 630 min
[29]
  bioavailability: 84%
[30]
  Tmax: 4.98 min
[31]
  remaining at 1 h: 82%
[32]
  Tmax: 8 h
Salmonella typhimurium [33]
  Activity: Non-toxic
[34]
  AUC(0-t) at 72 h: 182 µg·h/mL
[35]
  half-life: 1740 min
[36]
  half-life: 498 min
[37]
  AUC(0-t) at 24 h: 67400 ng·h/mL
[38]
  AUC(0-t) at 72 h: 27600 ng·h/mL
Salmonella typhimurium [39]
  Activity: Non-toxic
Salmonella typhimurium [40]
  Activity: Non-toxic
[41]
  Cmax: 11700 ng/mL
[42]
  solubility kinetic: 17 µg/mL (≈ 37.2 µM)
